Screening results: PubChem BioAssay, several laboratories
S1P1 ag pot = agonists and agonism potentiators of human S1P1 receptor; P21453; S1P1 CRE-bla cells, forskolin, beta-lactamase FRET, potentiator mode; S1P1 agonist co-added at EC20, 2 nM; 100% = saturating reference agonist, 0% = basal; AID 449; 0.57% of 56,000 active; activation, % at 9.5 µM;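 active = activation above a cutoff set at the mean activation of all tested compounds plus 3 SD, cut at about 54% in these data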;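 also: forskolin at 4 µM as EC80 and the EC20 agonist is SEW2871; 100% = SEW2871 at its EC100 plus forskolin at EC80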
D1 allo mod = D1 dopamine receptor (human) allosteric modulation | P21728 | B-score at 10 µM | AID 641 | HEK293 D1, CRE-luciferase, dopamine EC30 potentiation; actives deviate in either direction | 5.9% of 58,000 active;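 active = luminescence count or its row- and column-corrected plate score outside the 99.7% band of the plate's sample wells, on either side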
TNAP act DEA = activates human TNAP at intermediate phosphate acceptor concentration. 64,000 tested, under 10 active. purified TNAP, CDP-star luminescence, 100 mM DEA, 30 min; hits give high values; scale: 0 levamisole-inhibited, 1 vehicle-only enzyme. P05186. activation factor at 20 µM;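 active = activation factor of at least 2 at 20 µM, relative to controls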
Target sequence (P05186 whole entry, looked up): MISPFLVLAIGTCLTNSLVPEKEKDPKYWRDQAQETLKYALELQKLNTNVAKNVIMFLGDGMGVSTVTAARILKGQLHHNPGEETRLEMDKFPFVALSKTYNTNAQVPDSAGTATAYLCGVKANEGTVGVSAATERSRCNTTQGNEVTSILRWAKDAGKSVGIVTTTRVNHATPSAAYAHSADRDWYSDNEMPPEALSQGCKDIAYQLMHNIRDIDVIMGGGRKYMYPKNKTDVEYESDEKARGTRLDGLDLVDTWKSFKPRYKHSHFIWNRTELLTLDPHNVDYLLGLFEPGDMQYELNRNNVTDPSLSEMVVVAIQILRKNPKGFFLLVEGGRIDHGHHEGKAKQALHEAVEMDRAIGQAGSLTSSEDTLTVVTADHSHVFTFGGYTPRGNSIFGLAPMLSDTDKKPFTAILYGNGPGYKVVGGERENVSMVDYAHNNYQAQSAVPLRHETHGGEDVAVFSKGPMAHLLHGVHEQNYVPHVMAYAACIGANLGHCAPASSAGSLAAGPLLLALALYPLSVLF
M1 agonist = agonists of M1 muscarinic receptor; B-score at 10 µM; AID 626; CHO-M1 cells, Fluo-4 calcium fluorescence, agonist mode; hits give high values; 3% of 64,000 active;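 active = fluorescence rise, raw or as B-score row- and column-corrected plate score, outside the 99.7% band of its plate's samples, either direction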
M1 antagonist = antagonists of rat M1 muscarinic receptor; B-score at 10 µM; 3.4% of 64,000 active; P08482; CHO-M1 cells, Fluo-4 calcium, ACh EC80 antagonist mode; hits give low values; AID 628;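 active = calcium fluorescence response, raw or row-and-column corrected B-score, differing from the plate sample mean either way at a set confidence level, mostly lower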
S1P3 agonist = activates the human S1P3 receptor; Q99500; S1P3 NFAT-BLA reporter cells, agonism, FRET ratio; relative to 1 µM S1P, basal subtracted; activation, % at 4.5 µM; 0.1% of 60,000 active;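 active = activation above the screen-wide mean plus 3 SD, cut at about 4.5% in these data, passing the limit was not always enough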
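Assay system: CHO cells stably expressing human S1P3, Gα16 and NFAT-β-lactamase reporter. Timing: overnight plating, 4 h compound 37 °C, 2 h substrate RT. Signal: β-lactamase FRET emission ratio 460/535 nm. Measure: percent activation versus median 1 µM S1P response, basal-subtracted, per plate. Repeats: primary screen single test, confirmation screen in triplicate.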
D1 PAM confirm = D1 receptor (human) allosteric modulation, confirmed; AID 642; luminescence at 10 µM; HEK293 D1 CRE-luciferase, dopamine EC30 potentiation; hits give high values; shares compounds with D1 allo mod; 88% of 2,200 active;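 active = luminescence in either of two replicates above the same-plate mean plus 3 SD of the low-dose dopamine control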
D1 ag no DA = activates D1 CRE-luciferase signal without dopamine present; luminescence at 10 µM; shares compounds with D1 allo mod; HEK293 D1 CRE-luciferase, luminescence, no dopamine; hits give high values; 0.8% of 1,900 active; in the data active = luminescence above about 3900
Isoprot counter = alters isoproterenol CRE-luciferase response in HEK293 cells | luminescence at 10 µM | 63% of 2,200 active | shares compounds with D1 allo mod | HEK293 D1 CRE-luciferase, isoproterenol EC30 counter-screen; hits give high values;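 active = luminescence in either replicate above plate mean of wells with a partly effective reference agonist dose plus 3 SD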;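 also: isoproterenol raises cAMP through native beta-adrenoceptor Gs so signal bypasses D1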
An asterisk follows results filed as active. Sampled rows, rich in hits. Any-hit rate of the full collection: about 11%.

`CCOC(=O)CCc1c(C)c2c(C)nn(-c3ccccc3)c2[nH]c1=O` gave S1P1 ag pot -18, D1 allo mod 1.2, TNAP act DEA 1, M1 agonist -0.78, M1 antagonist -0.28 and S1P3 agonist 0.
CCc1ccccc1OCc1nnc(N)s1 was read as S1P1 ag pot -5, TNAP act DEA 0.9, M1 agonist -0.85, M1 antagonist -0.66 and S1P3 agonist 0.
Cc1cc(C)n(CCCNCC(O)c2ccccc2)n1 (stereo not given) was read as S1P1 ag pot 5, D1 allo mod -0.09, TNAP act DEA 1, M1 agonist 0.064, M1 antagonist 0.82 and S1P3 agonist 1.
For CCOC(=O)COc1ccc2cc(C(=O)OCC)c(=O)oc2c1 the results were S1P1 ag pot -10, D1 allo mod 0.33, TNAP act DEA 0.9, M1 agonist -0.32, M1 antagonist 0.12 and S1P3 agonist 0.
`CCCCCCn1c(NCC)nc2c1c(=O)[nH]c(=O)n2C` gave S1P1 ag pot -26, D1 allo mod 5.3*, TNAP act DEA 0.9, M1 agonist 0.56, M1 antagonist -0.11, S1P3 agonist 0, D1 PAM confirm 9696*, D1 ag no DA 1604 and Isoprot counter 3124*.
For CCC(c1nnnn1Cc1ccc(F)cc1)N(CCCO)Cc1cc2cc3c(cc2[nH]c1=O)OCO3 (stereo not given) the results were S1P1 ag pot 39, D1 allo mod 5.5*, TNAP act DEA 0.9, M1 agonist 0.14, M1 antagonist -0.47, S1P3 agonist -1, D1 PAM confirm 4672, D1 ag no DA 1368 and Isoprot counter 2448.
Screening CC1CCN(C(=O)Cn2c(=O)n(Cc3ccc4c(c3)OCO4)c(=O)c3ccccc32)CC1 returned S1P1 ag pot -4, TNAP act DEA 1 and S1P3 agonist -1.
CCOC(=O)c1cc2c(=O)n3ccccc3nc2n(CCCOC)c1=NC(C)=O was read as D1 allo mod 4.7*, TNAP act DEA 1, M1 agonist -0.18, M1 antagonist 0.14, D1 PAM confirm 9064* and Isoprot counter 2596.
CCCCc1[nH]nc2c1C1(C(=O)N(CC)c3ccccc31)C(C#N)=C(N)O2 (stereo not given) was read as S1P1 ag pot -7, D1 allo mod 16*, TNAP act DEA 0.9, M1 agonist 0.26, M1 antagonist -0.047, S1P3 agonist 0, D1 PAM confirm 13864*, D1 ag no DA 1676 and Isoprot counter 3384*.
Screening Cc1cc(C)c(NC(=O)c2ccc(S(=O)(=O)N3CCOCC3)cc2)c(C)c1 returned S1P1 ag pot 10, D1 allo mod -0.014, TNAP act DEA 0.9, M1 agonist -0.79, M1 antagonist -0.056 and S1P3 agonist -1.
For COc1cc2c(cc1OC)C(C)N(C(=O)c1cc3ccccc3o1)CC2 (stereo not given) the results were S1P1 ag pot 73, D1 allo mod 15*, TNAP act DEA 1, M1 agonist -0.61, M1 antagonist -0.23, S1P3 agonist -1, D1 PAM confirm 16968*, D1 ag no DA 1740 and Isoprot counter 11008*.
CC(=O)c1ccc(N2CCCCCC2)c(F)c1 was read as S1P1 ag pot -20, D1 allo mod 2.7*, TNAP act DEA 0.9, M1 agonist 0.65, M1 antagonist -0.59, S1P3 agonist -2, D1 PAM confirm 5360, D1 ag no DA 1576 and Isoprot counter 2716.
For c1cnc(Oc2ccc(-c3nnco3)cc2)cn1 the results were S1P1 ag pot -1, D1 allo mod -0.59, TNAP act DEA 0.9, M1 agonist -0.28, M1 antagonist 0.52 and S1P3 agonist 1.
O=C(Nc1ccccc1Cl)N1CCN(c2ccc3nnc(-c4ccccc4)n3n2)CC1 was read as S1P1 ag pot -19, D1 allo mod 5.4*, TNAP act DEA 0.9, M1 agonist 1.5, M1 antagonist -1, S1P3 agonist 0, D1 PAM confirm 14068* and Isoprot counter 4436*.
For Cc1ccc2[nH]c3c(c2c1)CN(C(=O)CN1CCN(Cc2ccc4c(c2)OCO4)CC1)CC3 the results were S1P1 ag pot 24, D1 allo mod -1.4, TNAP act DEA 0.9, M1 agonist 0.065, M1 antagonist -1.6 and S1P3 agonist 1.
`Cc1nnc(NCc2ccco2)c2ccccc12` gave S1P1 ag pot 0, D1 allo mod 0.53, TNAP act DEA 1, M1 agonist 1.2, M1 antagonist 0.049 and S1P3 agonist -1.
Screening Cc1cc(N2CCN(C(c3ccccc3)c3ccccc3)CC2)n2ncnc2n1 returned S1P1 ag pot 70, D1 allo mod -1.3, TNAP act DEA 0.9, M1 agonist 2.2, M1 antagonist -0.84 and S1P3 agonist -1.
For Cc1cc(C)c(S(=O)(=O)n2nc(C)c(Br)c2C)c(C)c1 the results were D1 allo mod 0.4, TNAP act DEA 0.9, M1 agonist -0.2, M1 antagonist 0.53 and S1P3 agonist -1.
For COc1ccc(C2N=C(c3ccccc3)C(C)(C)N2O)cc1OC (stereo not given) the results were S1P1 ag pot -15, D1 allo mod -0.1, TNAP act DEA 0.9, M1 agonist -0.95, M1 antagonist 0.22 and S1P3 agonist 0.
`Cc1csc2ncc(C(=O)NC(C)c3ccccc3)c(=O)n12` (stereo not given) gave S1P1 ag pot 6, TNAP act DEA 1, M1 agonist -1.4, M1 antagonist -0.45 and S1P3 agonist -1.
Screening COCc1cc(C)nc(NC2CCCCC2)c1C#N returned D1 allo mod 3.5*, TNAP act DEA 0.8, M1 agonist 2.3, M1 antagonist -1, S1P3 agonist -1, D1 PAM confirm 5216, D1 ag no DA 1592 and Isoprot counter 2852.
For O=C(NCc1ccco1)c1cnn2c(C(F)F)cc(-c3ccccc3)nc12 the results were D1 allo mod 5.2*, TNAP act DEA 0.8, M1 agonist -1.1, M1 antagonist -1, S1P3 agonist -1, D1 PAM confirm 7604*, D1 ag no DA 1664 and Isoprot counter 3160*.
